# RGS4 block: human RGS4 inhibition; actives 0.45% (n = 310,000); HEK293 M3R/RGS4 inducible, Fluo-4 calcium flux; hits give high values; triggered by carbachol at its EC20; AID 463165; B-score at 10 µM; P49798;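 active means B-score, a plate-corrected calcium signal, over three deviations above library mean, with baseline fluorescence within five deviations of library mean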;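 further: RGS4 expression induced by doxycycline in cells with stable M3 receptor; B-score is computed from the integrated fluorescence ratio over baseline after carbachol; higher B-score means a larger calcium signal and so more RGS4 inhibition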
# Target sequence (P49798 whole entry, looked up): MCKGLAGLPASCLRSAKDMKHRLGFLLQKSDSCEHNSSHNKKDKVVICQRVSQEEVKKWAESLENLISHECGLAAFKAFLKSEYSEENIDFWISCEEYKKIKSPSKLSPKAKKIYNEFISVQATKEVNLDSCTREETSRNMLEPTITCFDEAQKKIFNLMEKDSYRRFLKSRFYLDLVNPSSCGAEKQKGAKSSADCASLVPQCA
# MrgX1 ag: activates human MrgX1 receptor signaling | Q96LB2 | MrgX1-HEK293 cells, Fluo-4 calcium fluorescence, agonist mode; hits give high values | B-score at 10 µM | actives 0.44% (n = 310,000) | AID 588627;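 active means calcium response B-score plate-corrected fluorescence ratio at least 3 library SD, with starting fluorescence B-score inside 5 SD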
# Target sequence (Q96LB2 whole entry, looked up): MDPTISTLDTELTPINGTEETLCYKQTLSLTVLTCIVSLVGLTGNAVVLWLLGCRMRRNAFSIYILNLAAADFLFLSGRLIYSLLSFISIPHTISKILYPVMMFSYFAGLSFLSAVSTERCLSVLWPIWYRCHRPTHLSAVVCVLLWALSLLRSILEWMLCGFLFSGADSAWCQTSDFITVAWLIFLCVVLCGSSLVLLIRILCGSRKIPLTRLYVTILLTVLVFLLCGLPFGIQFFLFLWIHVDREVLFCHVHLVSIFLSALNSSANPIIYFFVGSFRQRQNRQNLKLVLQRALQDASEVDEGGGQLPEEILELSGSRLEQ
#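 System – MrgX1-expressing HEK293 cells · Incubation – cells plated overnight, dye loaded 0.5 h 37 °C, 0.5 h room temperature · Technique – kinetic Fluo-4 NW fluorescence of intracellular calcium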
# MrgX1 allo act: allosterically activates human MrgX1 receptor signaling; Q96LB2; MrgX1-HEK293, Fluo-4 calcium flux, FDSS; hits give high values; B-score at 10 µM; actives 0.63% (n = 310,000);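 active means plate-corrected calcium response at least 3 library SD above typical, normal starting fluorescence, not activating the receptor alone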;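 further: compound read alongside a low EC10 to EC30 dose of BAM8-22 agonist; peak minus trough fluorescence over baseline measured at the second addition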
# MrgX1 antag: human MrgX1 receptor antagonism, primary screen | MRGX1-HEK293 calcium flux, Fluo-4, BAM8-22 antagonism; hits give low values | B-score at 10 µM | actives 1.3% (n = 310,000) | AID 588676;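 active means calcium-response B-score plate-corrected more than 3 library SD below zero, starting fluorescence within 5 deviations, no agonist response on first addition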;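 further: peak minus trough fluorescence over baseline after final BAM8-22 challenge near maximal dose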
# RGS4 act: RGS4 potentiation or activation | HEK293 M3R/inducible RGS4, carbachol calcium flux Fluo4; hits give low values | B-score at 10 µM | actives 0.92% (n = 310,000) | AID 463111;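 active means B-score of the integrated calcium signal more than 4 SD below the library mean, with starting fluorescence not abnormally high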;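 further: negative B-score means reduced calcium response which marks RGS4 activation or potentiation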
#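 Material: Inducible-RGS4 HEK293 cells carrying M3 receptor; also added: carbachol at ECmax as muscarinic agonist stimulus; incubation: compound preincubation 20 min at room temperature before agonist; signal: Fluo4-AM (2 µM) calcium-flux fluorescence, kinetic read; measure: integrated calcium ratio converted to B score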
# MrgX1 ant reconf: human MrgX1 receptor antagonism, re-confirmation screen. shares compounds with MrgX1 antag. MrgX1-HEK293, BAM8-22 calcium flux, Fluo-4; hits give low values. remaining BAM8-22 calcium response % of control (hits give low values), % at 10 µM. actives 19% (n = 2,300). AID 602420;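 active means remaining agonist calcium response no higher than 100% minus 3 SD of agonist-only control wells, with starting fluorescence near control levels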;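 further: agonist BAM8-22 given at a near maximal EC90 to ECmax level; peak minus minimum fluorescence divided by baseline after agonist addition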
# HEK293 Ca flux: MrgX1 antagonist counter-screen hit in parental HEK293 cells | shares compounds with MrgX1 antag | Fluo-4 calcium fluorescence, FDSS | fluorescence ratio F(max-min)/F0 at 10 µM | actives 2% (n = 4,000) | AID 624111;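 active means duplicate-averaged calcium fluorescence ratio at least three times the standard deviation of buffer wells, a nonspecific response in parental cells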
# HEK293 Ca counter: activity in parental HEK293 cells without MrgX1; actives 0.4% (n = 4,000); AID 624114; shares compounds with MrgX1 antag; parental HEK293 calcium flux, Fluo-4 fluorescence ratio; hits give high values; fluorescence ratio F(max-min)/F0 at 10 µM;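 active means calcium fluorescence ratio, averaged over duplicates, at least 3 SD of the buffer-well ratio, meaning a nonspecific response in receptor-free cells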;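 further: untransfected parental HEK293 lacking MrgX1 used as counterscreen for MrgX1 allosteric activators; fluorescence change taken during the second addition on a kinetic imager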
# HEK293 Ca cntr2: activity in parental HEK293 cells lacking MrgX1 receptor; shares compounds with MrgX1 antag; Fluo-4 calcium fluorescence (FDSS); hits give high values; fluorescence ratio F(max-min)/F0 at 10 µM; actives 8.7% (n = 4,000);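 active means calcium fluorescence ratio at least three times the spread of buffer wells, meaning a non-specific response in parental cells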
# * = called active by the depositor; i = inactive; . = not tested or not shown. A selection: hits, their analogues and other compounds. The true share with any hit is near 3.5%.
SMILES,RGS4 block,MrgX1 ag,MrgX1 allo act,MrgX1 antag,RGS4 act,MrgX1 ant reconf,HEK293 Ca flux,HEK293 Ca counter,HEK293 Ca cntr2
O=S(=O)(Nc1ccccc1)c1ccc(NS(=O)(=O)c2c(F)cccc2F)cc1,i,i,i,i,i,.,.,.,.
Cc1nc(SCC(=O)Nc2ccc3c(c2)OCCO3)c2oc3ccccc3c2n1,i,i,i,-7.5*,i,i,i,i,i
CCOC(=O)[C@H]1[C@H]2COc3ccc(Cl)cc3[C@@H]2N2C(=O)c3ccc(Cl)cc3NC(=O)[C@@]12C,.,i,i,i,.,.,.,.,.
COc1ccccc1N1N=C(c2ccc([N+](=O)[O-])cc2)CC1c1ccccc1 (centres undefined),i,i,i,-15*,i,i,0.69*,i,i
CCCc1cc(=O)n2[nH]c(NCc3cccs3)nc2n1,i,i,i,-11*,i,i,i,i,i
O=C(COc1ccc(Cl)cc1Cl)N1CCN(c2ccccn2)CC1,i,i,i,i,i,.,.,.,.
Cc1cccc(NC(=O)CC2CCC2)c1,i,i,i,-5.8*,i,i,i,i,i
O=Nc1c(-c2ccccc2)cc2ccccn12,i,i,i,i,i,.,.,.,.
CC(C)(C)SCCNC(=O)CSc1ccccc1,i,i,i,-5*,i,84%*,i,i,i
COc1ccc(CNC(=O)OCCN2CCN(Cc3ccccc3)CCC2=O)cc1,i,i,i,-4.9*,i,i,i,i,i
Cc1noc(C)c1CSc1ncnc2ccccc12,i,i,i,-7.7*,i,i,i,i,i
CCN(Cc1ccccc1)C(=O)CCS(=O)(=O)c1ccc2c(c1)n(C)c(=O)c(=O)n2C,i,i,i,i,i,.,.,.,.
CCOc1ccc(/C=C2\SC(=S)N(NS(=O)(=O)c3ccccc3)C2=O)cc1OC,i,i,i,i,i,.,.,.,.
O=C1C(C=NCc2ccco2)=C(O)c2ccccc21,i,i,i,-8.6*,i,i,i,i,i
Cc1ccc(Nc2nc3ccccc3c(=O)s2)cc1,i,i,i,-7.3*,i,i,i,i,i
Cc1ccc(C)c2[nH]c(=O)c(CCNC(=O)c3ccco3)cc12,i,i,i,i,i,.,.,.,.
O=C(NCCc1ccc(Cl)cc1)C1CCN(S(=O)(=O)N2CCCC2)CC1,i,i,i,-5.7*,i,i,i,i,i
CC(C)c1ccccc1NC(=O)COC(=O)Cc1c[nH]c2ccccc12,i,i,i,-19*,i,i,i,i,i
CS(=O)(=O)N1CCN(c2ccc(NC(=S)NC(=O)c3ccccc3[N+](=O)[O-])cc2)CC1,i,i,i,i,i,.,.,.,.
COc1ccc(NC(=O)CSc2ccccc2)c(OC)c1,i,i,i,-9.1*,i,i,i,i,i
CCN(Cc1ccccc1)C(=O)c1ccc(CS(=O)c2ccccc2C)o1 (centres undefined),i,i,i,i,i,.,.,.,.
COC(=O)c1cccc(NC(=O)c2ccc3c(c2)C(=O)N(Cc2cccnc2)C3=O)c1,i,i,i,i,i,.,.,.,.
CC(=O)N1CCN(c2nc(-c3cccs3)nc3ccccc23)CC1,i,i,i,-4.7*,i,i,i,i,i
Cc1nc2c(C(=O)N3CCN(C)CC3)cnn2c(C)c1Cc1ccc(Cl)cc1,i,i,i,i,i,.,.,.,.
CC(C)N(CC(=O)Nc1ccc(Cl)cc1C(F)(F)F)C(=O)CCl,i,i,i,i,i,.,.,.,.
SMILES,RGS4 block,MrgX1 ag,MrgX1 allo act,MrgX1 antag,RGS4 act,MrgX1 ant reconf,HEK293 Ca flux,HEK293 Ca counter,HEK293 Ca cntr2
COc1ccccc1NC(=O)C1=C(C)Nc2nc(-c3cccs3)nn2C1c1cccnc1 (centres undefined),i,i,i,-5.2*,i,i,i,i,i
COc1ccc(NC(=O)CSc2nnc(CN3CCOCC3)n2C)cc1Cl,i,i,i,-7.1*,i,i,i,i,i
O=C(NCCOC(=O)c1cccs1)c1cccnc1,i,i,i,-7.8*,i,i,i,i,i
CC(C)c1ccc(N2C(=O)CC(Sc3ncn[nH]3)C2=O)cc1 (centres undefined),i,i,i,i,i,.,.,.,.
CC1CCCC(NC(=O)c2cccc(S(=O)(=O)N3CCN(c4ccccc4)CC3)c2)C1C (centres undefined),i,i,i,-9.2*,i,i,i,i,i
COc1ccc(OCc2nc3ccc(S(=O)(=O)Nc4ccccc4Cl)cc3[nH]2)cc1,i,i,i,-6.1*,i,i,i,i,i
CCOC(=O)c1sc(=NC(=O)CCSc2ccccc2)n(C)c1C,i,i,i,i,i,.,.,.,.
CC(=O)Nc1nc(C(=O)O)cs1,i,i,i,-4.9*,i,81%*,i,i,i
CCSc1nnc(NC(=O)C(CC)Oc2ccccc2)s1 (centres undefined),i,i,i,-6.6*,i,i,i,i,i
CN(CC(=O)Nc1c(Cl)cccc1Cl)C(=O)c1cc(-c2cccs2)nn1-c1ccccc1,i,i,i,i,i,.,.,.,.
C=CCn1c(SCc2nc3cc(C(=O)OC)ccc3c(=O)[nH]2)nc2sc(CC)cc2c1=O,i,i,i,-4.8*,i,i,i,i,i
CCOCCCNC(=O)C1CCCN(S(=O)(=O)c2ccc(-n3cnnn3)cc2)C1 (centres undefined),i,i,i,i,i,.,.,.,.
COC(=O)c1ccc(Oc2c(F)c(F)nc(N3CCOCC3)c2F)cc1,i,i,i,i,i,.,.,.,.
COCCNC(=O)/C(C#N)=C1\N=C(N)c2ccccc21,i,i,i,i,i,.,.,.,.

# Assay outcomes as filed in PubChem BioAssay.
